The text below walks through data of ChEMBL document CHEMBL4680165, “β-Lactams with antiproliferative and antiapoptotic activity in breast and chemoresistant colon cancer cells” (Eur J Med Chem, 2020).

For one test, the system named is MCF7. Description: Antiproliferative activity against human MCF7 cells assessed as reduction in cell viability after 72 hrs by alamar blue assay. It is filed as functional, cell-based. As to conditions: MCF7, 72 h. The gist of the method:
(§1)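 Cells seeded at 5 x 10^3/well (MCF-7) or 1 x 10^4/well (HT-29, HEK-293T) and treated after 24 h with serial dilutions (0.001-100 µM) in 1% v/v ethanol vehicle. Alamar Blue 10% v/v added at 72 h, then 3-5 h at 37 °C in the dark; fluorescence ex 530/em 590 nm. Viability relative to vehicle; IC50 from dose-response curves; mean of three experiments in triplicate.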
Background: Resazurin is reduced to fluorescent resorufin, in cell work by metabolically active cells.

Test [1] concerns HT-29. Description: Antiproliferative activity against human HT-29 cells assessed as reduction in cell viability after 72 hrs by alamar blue assay. It is filed as functional, cell-based. Particulars: HT-29, 72 h. In short, it runs like this:
as §1

Test [2] is described as follows: Selectivity index, ratio of IC50 for human MCF7 cells to IC50 for human HT-29 cells assessed as reduction in cell viability after 72 hrs by alamar blue assay. The test is classed as functional.
The species named for the next test is Bos taurus. Nature of the test: Inhibition of bovine brain tubulin polymerization at 10 uM measured at 30 sec interval for 30 mins in presence of GTP by turbidimetry-based spectrophotometric method.
In test [3] the test system is HT-29. Description: Antiangiogenic activity in human HT29 cells assessed as reduction in IL-1alpha secretion at 5 uM after 24 hrs by ELISA. It is filed as functional, cell-based. The gist of the method: (§2)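 HT-29 cells at 5 x 10^4 per well, cultured 24 h and then exposed to 5 µM compound. Conditioned medium collected on ice and stored at -80 °C. Cytokines and angiogenic, vascular-injury and chemokine factors measured by multiplex panels with overnight supernatant incubation (Angiogenesis Panel 1 and Vascular Injury Panel 2 same day). Medium undiluted except 1:4 for Vascular Injury Panel 2. Secretion normalised to lysate protein by BCA.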
(ELISA stands for enzyme-linked immunosorbent assay.)

Test [4] deals with HT-29. Nature of the test: Antiangiogenic activity in human HT29 cells assessed as reduction in IL-1beta secretion at 5 uM after 24 hrs by ELISA. It is filed as functional, cell-based. The gist of the method:
as §2

Test [5] relates to HT-29. Nature of the test: Antiangiogenic activity in human HT29 cells assessed as reduction in VEGF secretion at 5 uM after 24 hrs by ELISA. It is filed as functional, cell-based. The gist of the method: as §2
The subject of test [6] is HT-29. Nature of the test: Antiangiogenic activity in human HT-29 cells assessed as increase in IL-1RA secretion at 5 uM after 24 hrs by ELISA. It is filed as functional, cell-based. The gist of the method: as §2
Test [7] deals with HT-29. Nature of the test: Potency index, ratio of CA-4 IC50 to test compound IC50 for human HT-29 cells. It is filed as functional.

SMILES strings stand for the structures. The source made the active and inactive calls. The calls are words filed in the database; no cut-off is given here.

By IC50 is commonly meant the concentration that gives 50% inhibition. For the compound `COc1ccc([C@H]2[C@H](O)C(=O)N2c2cc(OC)c(OC)c(OC)c2)cc1C`, the results for the IC50 with MCF7 and in the test with HT-29 [1] were 5 nM and 7 nM, respectively. Further, the “Ratio IC50” value in [2] is listed as 0.71; in the test on HT-29 [7], 600. In addition, the inhibition entry in the test listed under Bos taurus was “Active”. Also, the result in the test with HT-29 [3], with HT-29 [4] and in the test with HT-29 [5] was inactive. Further, the outcome in the test with HT-29 [6] was Active.
